According to ChEMBL document CHEMBL1148475, “Nonpeptide luteinizing hormone-releasing hormone antagonists derived from erythromycin A: design, synthesis, and biological activity of cladinose replacement analogues” (J Med Chem, 2004):

Legend:
[1] = target: T1, Gonadotropin-releasing hormone receptor (Homo sapiens, UniProt P30968); test: In vitro binding affinity was determined against human Luteinizing hormone-releasing hormone (LHRH) receptor cloned in CHO cells; type: cell-based
T1 sequence (P30968 whole entry): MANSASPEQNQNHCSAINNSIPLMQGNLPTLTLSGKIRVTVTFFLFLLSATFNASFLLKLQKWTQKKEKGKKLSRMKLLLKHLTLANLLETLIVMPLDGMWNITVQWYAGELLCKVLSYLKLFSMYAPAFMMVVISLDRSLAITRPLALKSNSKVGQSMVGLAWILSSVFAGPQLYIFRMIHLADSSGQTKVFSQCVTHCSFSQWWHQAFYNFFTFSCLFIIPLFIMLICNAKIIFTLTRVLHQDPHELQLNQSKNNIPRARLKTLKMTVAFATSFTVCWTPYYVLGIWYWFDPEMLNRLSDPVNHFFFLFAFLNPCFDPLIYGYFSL

[2] = target: T1, Gonadotropin-releasing hormone receptor; test: In vitro binding affinity to human luteinizing hormone-releasing hormone (LHRH) receptor cloned in CHO cells; type: cell-based
[3] = target: T2, Gonadotropin-releasing hormone receptor (Rattus norvegicus, UniProt P30969); test: In vitro binding affinity to rat luteinizing hormone-releasing hormone (LHRH) receptor cloned in CHO cells; type: cell-based
T2 sequence (P30969 whole entry): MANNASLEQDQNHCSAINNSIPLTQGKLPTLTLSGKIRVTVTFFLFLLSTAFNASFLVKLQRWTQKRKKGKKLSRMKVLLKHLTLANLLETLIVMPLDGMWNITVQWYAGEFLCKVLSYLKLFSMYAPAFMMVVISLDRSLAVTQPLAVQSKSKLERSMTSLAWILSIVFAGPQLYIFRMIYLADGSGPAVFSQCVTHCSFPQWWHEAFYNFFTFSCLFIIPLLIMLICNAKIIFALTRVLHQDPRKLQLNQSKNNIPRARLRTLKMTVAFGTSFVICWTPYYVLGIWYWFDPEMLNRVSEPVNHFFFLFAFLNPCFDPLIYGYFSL

[4] = target: Gonadotropin-releasing hormone receptor (Rattus norvegicus, UniProt P30969); test: In vitro binding ability against Luteinizing hormone-releasing hormone release in rat pituitary cells; type: cell-based, Pituitary gland cell; conditions: read-out: pA2 (converted)
Procedure, shortened: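 Functional antagonism of LH release measured in cultured rat pituitary cells; potency expressed as pA2.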

| SMILES | Ki [1] [nM] | Ki [2] [nM] | Ki [3] [nM] | Kb [4] [nM] | Log Ki ([2]; cho) |
| --- | --- | --- | --- | --- | --- |
| CC[C@H]1OC(=O)[C@H](C)[C@@H](OC(=O)N2CCOC2)[C@H](C)[C@@H](OC2O[C@H](C)C[C@H](N(C)C(C)C)[C@H]2O)[C@@](C)(OC)C[C@@H](C)C(=O)[C@H](C)[C@H]2N(CCc3ccc(Cl)cc3)C(=O)O[C@]12C (stereo partly drawn) | 200 | – | – | – | – |
| CC[C@H]1OC(=O)[C@H](C)[C@@H](O)[C@H](C)[C@@H](OC2O[C@H](C)C[C@H](N(C)C(C)C)[C@H]2O)[C@@](C)(OC)C[C@@H](C)C(=O)[C@H](C)[C@H]2N(CCc3ccc(Cl)cc3)C(=O)O[C@]12C (stereo partly drawn) | – | 10000 | 2510 | – | – |
| CC[C@H]1OC(=O)[C@H](C)[C@@H](OC(=O)N2CCNC2=O)[C@H](C)[C@@H](OC2O[C@H](C)C[C@H](N(C)C(C)C)[C@H]2O)[C@@](C)(OC)C[C@@H](C)C(=O)[C@H](C)[C@H]2N(CCc3ccc(Cl)cc3)C(=O)O[C@]12C (stereo partly drawn) | – | 2040 | 219 | – | – |
| CC[C@H]1OC(=O)[C@H](C)[C@@H](OC(=O)N2CCCC2)[C@H](C)[C@@H](OC2O[C@H](C)C[C@H](N(C)C(C)C)[C@H]2O)[C@@](C)(OC)C[C@@H](C)C(=O)[C@H](C)[C@H]2N(CCc3ccc(Cl)cc3)C(=O)O[C@]12C (stereo partly drawn) | – | 1620 | 112 | – | – |
| CC[C@H]1OC(=O)[C@H](C)[C@@H](OC(=O)N2CC(C)OC2=O)[C@H](C)[C@@H](OC2O[C@H](C)C[C@H](N(C)C(C)C)[C@H]2O)[C@@](C)(OC)C[C@@H](C)C(=O)[C@H](C)[C@H]2N(CCc3ccc(Cl)cc3)C(=O)O[C@]12C (stereo partly drawn) | – | 36.3 | 7.94 | – | – |
| CC[C@H]1OC(=O)[C@H](C)[C@@H](OC(=O)C2CCOC2)[C@H](C)[C@@H](OC2O[C@H](C)C[C@H](N(C)C(C)C)[C@H]2O)[C@@](C)(OC)C[C@@H](C)C(=O)[C@H](C)[C@H]2N(CCc3ccc(Cl)cc3)C(=O)O[C@]12C (stereo partly drawn) | – | 214 | 14.1 | – | – |
| CC[C@H]1OC(=O)[C@H](C)[C@@H](OC(=O)CC(C)C)[C@H](C)[C@@H](OC2O[C@H](C)C[C@H](N(C)C(C)C)[C@H]2O)[C@@](C)(OC)C[C@@H](C)C(=O)[C@H](C)[C@H]2N(CCc3ccc(Cl)cc3)C(=O)O[C@]12C (stereo partly drawn) | – | 2040 | 141 | – | – |
| CC[C@H]1OC(=O)[C@H](C)[C@@H](OC(=O)N2C(=O)OCC2(C)C)[C@H](C)[C@@H](OC2O[C@H](C)C[C@H](N(C)C(C)C)[C@H]2O)[C@@](C)(OC)C[C@@H](C)C(=O)[C@H](C)[C@H]2N(CCc3ccc(Cl)cc3)C(=O)O[C@]12C (stereo partly drawn) | – | 79.4 | 8.91 | – | – |
| CC[C@H]1OC(=O)[C@H](C)[C@@H](OC(=O)N2CCOCC2)[C@H](C)[C@@H](OC2O[C@H](C)C[C@H](N(C)C(C)C)[C@H]2O)[C@@](C)(OC)C[C@@H](C)C(=O)[C@H](C)[C@H]2N(CCc3ccc(Cl)cc3)C(=O)O[C@]12C (stereo partly drawn) | – | 5620 | 427 | – | – |
| CC[C@H]1OC(=O)[C@H](C)[C@@H](OC(=O)N2CCOC2C)[C@H](C)[C@@H](OC2O[C@H](C)C[C@H](N(C)C(C)C)[C@H]2O)[C@@](C)(OC)C[C@@H](C)C(=O)[C@H](C)[C@H]2N(CCc3ccc(Cl)cc3)C(=O)O[C@]12C (stereo partly drawn) | – | 794 | 120 | – | – |
| CC[C@H]1OC(=O)[C@H](C)[C@@H](OC(=O)N2C(=O)OC[C@H]2CC(C)C)[C@H](C)[C@@H](OC2O[C@H](C)C[C@H](N(C)C(C)C)[C@H]2O)[C@@](C)(OC)C[C@@H](C)C(=O)[C@H](C)[C@H]2N(CCc3ccc(Cl)cc3)C(=O)O[C@]12C (stereo partly drawn) | – | 275 | 692 | – | – |
| CC[C@H]1OC(=O)[C@H](C)[C@@H](OC(=O)N2CCN(C)C2=O)[C@H](C)[C@@H](OC2O[C@H](C)C[C@H](N(C)C(C)C)[C@H]2O)[C@@](C)(OC)C[C@@H](C)C(=O)[C@H](C)[C@H]2N(CCc3ccc(Cl)cc3)C(=O)O[C@]12C (stereo partly drawn) | – | 4680 | 1230 | – | – |
| CC[C@H]1OC(=O)[C@H](C)[C@@H](OC(=O)C2CCCC2)[C@H](C)[C@@H](OC2O[C@H](C)C[C@H](N(C)C(C)C)[C@H]2O)[C@@](C)(OC)C[C@@H](C)C(=O)[C@H](C)[C@H]2N(CCc3ccc(Cl)cc3)C(=O)O[C@]12C (stereo partly drawn) | – | 631 | 50.1 | – | – |
| CCC1CN(C(=O)O[C@H]2[C@H](C)[C@@H](OC3O[C@H](C)C[C@H](N(C)C(C)C)[C@H]3O)[C@@](C)(OC)C[C@@H](C)C(=O)[C@H](C)[C@H]3N(CCc4ccc(Cl)cc4)C(=O)O[C@]3(C)[C@@H](CC)OC(=O)[C@@H]2C)C(=O)O1 (stereo partly drawn) | – | 562 | 18.2 | – | – |

More lines, in order of falling Ki [3], values ahead:

| Ki [1] [nM] | Ki [2] [nM] | Ki [3] [nM] | Kb [4] [nM] | Log Ki ([2]; cho) | SMILES |
| --- | --- | --- | --- | --- | --- |
| – | 66.1 | 6.31 | – | – | CC[C@H]1COC(=O)N1C(=O)O[C@H]1[C@H](C)[C@@H](OC2O[C@H](C)C[C@H](N(C)C(C)C)[C@H]2O)[C@@](C)(OC)C[C@@H](C)C(=O)[C@H](C)[C@H]2N(CCc3ccc(Cl)cc3)C(=O)O[C@]2(C)[C@@H](CC)OC(=O)[C@@H]1C (stereo partly drawn) |
| – | 49 | 5.25 | – | – | CC[C@H]1OC(=O)[C@H](C)[C@@H](OC(=O)N2C(=O)OC[C@H]2C)[C@H](C)[C@@H](OC2O[C@H](C)C[C@H](N(C)C(C)C)[C@H]2O)[C@@](C)(OC)C[C@@H](C)C(=O)[C@H](C)[C@H]2N(CCc3ccc(Cl)cc3)C(=O)O[C@]12C (stereo partly drawn) |
| – | 22.4 | 4.47 | – | – | CC[C@H]1OC(=O)[C@H](C)[C@@H](OC2C[C@@](C)(OC)[C@@H](O)[C@H](C)O2)[C@H](C)[C@@H](OC2O[C@H](C)C[C@H](N(C)C(C)C)[C@H]2O)[C@@](C)(OC)C[C@@H](C)C(=O)[C@H](C)[C@H]2N(CCc3ccc(Cl)cc3)C(=O)O[C@]12C (stereo partly drawn) |
| – | – | 2.88 | – | < -7 | CC[C@H]1OC(=O)[C@H](C)[C@@H](OC(=O)N2C(=O)O[C@H](C)[C@@H]2C)[C@H](C)[C@@H](OC2O[C@H](C)C[C@H](N(C)C(C)C)[C@H]2O)[C@@](C)(OC)C[C@@H](C)C(=O)[C@H](C)[C@H]2N(CCc3ccc(Cl)cc3)C(=O)O[C@]12C (stereo partly drawn) |
| – | 18.6 | 2.88 | – | – | CC[C@H]1OC(=O)[C@H](C)[C@@H](OC(=O)N2C(=O)OC[C@@H]2C)[C@H](C)[C@@H](OC2O[C@H](C)C[C@H](N(C)C(C)C)[C@H]2O)[C@@](C)(OC)C[C@@H](C)C(=O)[C@H](C)[C@H]2N(CCc3ccc(Cl)cc3)C(=O)O[C@]12C (stereo partly drawn) |
| – | 115 | 2.14 | – | – | CC[C@H]1OC(=O)[C@H](C)[C@@H](OC(=O)N2CCOC2=O)[C@H](C)[C@@H](OC2O[C@H](C)C[C@H](N(C)C(C)C)[C@H]2O)[C@@](C)(OC)C[C@@H](C)C(=O)[C@H](C)[C@H]2N(CCc3ccc(Cl)cc3)C(=O)O[C@]12C (stereo partly drawn) |
| – | 38 | 1.17 | – | – | CC[C@H]1OC(=O)[C@H](C)[C@@H](OC(=O)N2C(=O)OC[C@@H]2C)[C@H](C)[C@@H](OC2O[C@H](C)C[C@H](N(C)C3CCCC3)[C@H]2O)[C@@](C)(OC)C[C@@H](C)C(=O)[C@H](C)[C@H]2N(CCc3ccc(Cl)cc3)C(=O)O[C@]12C (stereo partly drawn) |
| – | 5.62 | 0.692 | 0.135 | – | CC[C@H]1OC(=O)[C@H](C)[C@@H](OC(=O)N2C(=O)OC[C@@H]2C)[C@H](C)[C@@H](OC2O[C@H](C)C[C@H](N(C)C3CCCC3)[C@H]2O)[C@@](C)(OC)C[C@@H](C)C(=O)[C@H](C)[C@H]2N(CCc3ccc(Cl)c(Cl)c3)C(=O)O[C@]12C (stereo partly drawn) |
| – | 1.86 | 0.676 | 1.74 | – | CC[C@H]1OC(=O)[C@H](C)[C@@H](OC(=O)N2C(=O)OC[C@@H]2C)[C@H](C)[C@@H](O[C@@H]2O[C@H](C)C[C@H](N(C)CC3CC3)[C@H]2O)[C@@](C)(OC)C[C@@H](C)C(=O)[C@H](C)[C@H]2N(CCc3ccc(Cl)c(Cl)c3)C(=O)O[C@]12C |
| – | 15.1 | 0.234 | 1.78 | – | CC[C@H]1OC(=O)[C@H](C)[C@@H](OC(=O)N2C(=O)OC[C@@H]2C)[C@H](C)[C@@H](OC2O[C@H](C)C[C@H](N(C)C(C)C)[C@H]2O)[C@@](C)(OC)C[C@@H](C)C(=O)[C@H](C)[C@H]2N(CCc3ccc(Cl)c(Cl)c3)C(=O)O[C@]12C (stereo partly drawn) |
| – | 0.331 | 0.107 | 0.479 | – | CC[C@H]1OC(=O)[C@H](C)[C@@H](OC(=O)N2C(=O)OC[C@@H]2C)[C@H](C)[C@@H](OC2O[C@H](C)C[C@H](N(C)CC3CC3)[C@H]2O)[C@@](C)(OC)C[C@@H](C)C(=O)[C@H](C)[C@H]2N(CCc3ccc(F)c(Cl)c3)C(=O)O[C@]12C (stereo partly drawn) |
